ChEMBL document CHEMBL1152148, “Exploring 8-benzyl pteridine-6,7-diones as inhibitors of glutamate racemase (MurI) in gram-positive bacteria” (Bioorg Med Chem Lett, 2008)
In brackets after ≈: the same amount, converted by molar mass.

What was measured:
[1] = Inhibition of Staphylococcus aureus murI assessed as effect on conversion of D-glutamate to L-glutamate at pH 8.0 by HPLC
How it was run: (§1)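 IC50 determined against the MurI isozyme at pH 8 in Tris buffer containing polyethylene glycol, dithiothreitol and D-glutamate substrate. Conversion of D- to L-glutamate was followed by HPLC, with chiral separation of the glutamate enantiomers on a D-penicillamine column.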

Glutamate racemase = target: T1, Glutamate racemase (Enterococcus faecalis (strain ATCC 700802 / V583), UniProt Q836J0); assay: Inhibition of Enterococcus faecalis murI assessed as effect on conversion of D-glutamate to L-glutamate at pH 8.0 by HPLC; how it was run: as §1
T1 sequence (Q836J0 whole entry): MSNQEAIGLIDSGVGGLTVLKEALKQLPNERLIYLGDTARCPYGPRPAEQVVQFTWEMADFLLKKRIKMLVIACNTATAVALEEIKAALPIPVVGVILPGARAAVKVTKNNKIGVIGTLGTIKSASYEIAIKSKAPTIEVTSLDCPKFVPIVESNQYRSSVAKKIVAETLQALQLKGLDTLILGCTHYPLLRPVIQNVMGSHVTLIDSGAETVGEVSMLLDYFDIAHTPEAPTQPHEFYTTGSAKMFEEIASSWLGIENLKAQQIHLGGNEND

Staphylococcus aureus = assay: Antibacterial activity against Staphylococcus aureus by NCCLS method; type: functional
[2] = Solubility in Tris buffer at pH 8.0 by nephelometry; type: physicochemical
How it was run: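 Solubility was determined by nephelometry in the assay medium.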

[3] = Inhibition of Enterococcus faecium murI assessed as effect on conversion of D-glutamate to L-glutamate at pH 8.0 by HPLC

Row | IC50 [1] | IC50 (Glutamate racemase) | MIC (Staphylococcus aureus) | solubility kinetic [2] | IC50 [3] | Compound
1 | < 1.5 µM | 0.65 µM | > 64 µg/mL | 3.1 µM (≈ 1.32 µg/mL) | – | CCCCSc1nc(N)c2[nH]c(=O)c(=O)n(Cc3ccc(Cl)c(Cl)c3)c2n1
2 | 11 µM | 50 µM | – | 3 µM (≈ 1.22 µg/mL) | – | Nc1nc(SCCc2ccccc2)nc2c1[nH]c(=O)c(=O)n2Cc1ccccc1
3 | – | 11 µM | > 64 µg/mL | 25 µM (≈ 8.09 µg/mL) | – | CCCCSc1nc(N)c2[nH]c(=O)c(=O)n(CCCC)c2n1
4 | 14 µM | 1.7 µM | > 64 µg/mL | 50 µM (≈ 20.9 µg/mL) | – | CCCCSc1nc(N)c2[nH]c(=O)c(=O)n(Cc3cc(OC)cc(OC)c3)c2n1
5 | 25 µM | 2.5 µM | 64 µg/mL (≈ 131 µM) | 50 µM (≈ 24.4 µg/mL) | – | CCCCSc1nc(NCCN2CCOCC2)c2[nH]c(=O)c(=O)n(Cc3ccc(F)cc3)c2n1
6 | 21 µM | 6.1 µM | 16 µg/mL (≈ 34.9 µM) | 25 µM (≈ 11.5 µg/mL) | – | CCCCSc1nc(N2CCN(C)CC2)c2[nH]c(=O)c(=O)n(Cc3ccc(F)cc3)c2n1
7 | 5.1 µM | 3.5 µM | > 64 µg/mL | 32 µM (≈ 12 µg/mL) | – | CCCCSc1nc(N)c2[nH]c(=O)c(=O)n(Cc3ccc(F)cc3)c2n1
8 | 6.4 µM | 2.4 µM | > 64 µg/mL | 25 µM (≈ 8.94 µg/mL) | – | CCCCSc1nc(N)c2[nH]c(=O)c(=O)n(Cc3ccccc3)c2n1
9 | 52 µM | 1.9 µM | > 64 µg/mL | 12 µM (≈ 4.43 µg/mL) | – | Nc1nc(SC2CCCC2)nc2c1[nH]c(=O)c(=O)n2Cc1ccccc1
10 | 7.6 µM | 21 µM | – | 3 µM (≈ 1.17 µg/mL) | – | Nc1nc(SCc2ccccc2)nc2c1[nH]c(=O)c(=O)n2Cc1ccccc1
11 | 3.8 µM | 0.9 µM | 8 µg/mL (≈ 20.5 µM) | 25 µM (≈ 9.74 µg/mL) | – | CCCCSc1nc(NC)c2[nH]c(=O)c(=O)n(Cc3ccc(F)cc3)c2n1
12 | 3.1 µM | 1.5 µM | > 64 µg/mL | 50 µM (≈ 19.7 µg/mL) | – | CCCCSc1nc(N)c2[nH]c(=O)c(=O)n(Cc3c(F)cccc3F)c2n1
13 | > 400 µM | 7 µM | – | 10 µM (≈ 3.58 µg/mL) | 18 µM | CCCCSc1nc(N)c2ncn(Cc3ccc([N+](=O)[O-])cc3)c2n1
14 | 4 µM | 2.1 µM | > 64 µg/mL | 1.6 µM (≈ 0.69 µg/mL) | – | CCCCSc1nc(N2CC(O)C2)c2[nH]c(=O)c(=O)n(Cc3ccc(F)cc3)c2n1
15 | – | 1.1 µM | 4 µg/mL (≈ 9.91 µM) | 0.8 µM (≈ 0.323 µg/mL) | – | CCCCSc1nc(N(C)C)c2[nH]c(=O)c(=O)n(Cc3ccc(F)cc3)c2n1
